Bioassay records (PubChem BioAssay)
This is a sample that favours compounds with a hit; in the whole collection about 5% have one here.
CHOP UPR activ = activators of apoptotic arm of unfolded protein response (CHOP) | CHO-CHOP luciferase reporter, UPR activation, luminescence; percent of tunicamycin response over DMSO baseline | activation, % at 10 µM | actives 0.34% (n = 330,000) | AID 449763;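 active means at 10 µM dose, activation of 40% or more, normalized to positive control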;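 further: 100% = tunicamycin at 10 µg/mL and 0% = DMSO alone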
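measured by = luciferase luminescence | assay system = CHO-CHOP cells, stable luciferase reporter of PERK-eIF2a-CHOP signalling | amount = 500 reporter cells seeded per well | timing = 6 h compound exposure at 37 °C after overnight seeding | controls = positive tunicamycin 10 µg/mL, negative DMSO alone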
Mdm2 MdmX PPI = inhibitors of human Mdm2/MdmX interaction; O15151+Q00987; SaOS-2 split-luciferase Mdm2/MdmX complementation, luminescence; inhibition, % at 8 µM; actives 3% (n = 330,000);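 active means inhibition of at least 50% at 8 µM in the primary screen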
Target sequence (O15151 whole entry, looked up): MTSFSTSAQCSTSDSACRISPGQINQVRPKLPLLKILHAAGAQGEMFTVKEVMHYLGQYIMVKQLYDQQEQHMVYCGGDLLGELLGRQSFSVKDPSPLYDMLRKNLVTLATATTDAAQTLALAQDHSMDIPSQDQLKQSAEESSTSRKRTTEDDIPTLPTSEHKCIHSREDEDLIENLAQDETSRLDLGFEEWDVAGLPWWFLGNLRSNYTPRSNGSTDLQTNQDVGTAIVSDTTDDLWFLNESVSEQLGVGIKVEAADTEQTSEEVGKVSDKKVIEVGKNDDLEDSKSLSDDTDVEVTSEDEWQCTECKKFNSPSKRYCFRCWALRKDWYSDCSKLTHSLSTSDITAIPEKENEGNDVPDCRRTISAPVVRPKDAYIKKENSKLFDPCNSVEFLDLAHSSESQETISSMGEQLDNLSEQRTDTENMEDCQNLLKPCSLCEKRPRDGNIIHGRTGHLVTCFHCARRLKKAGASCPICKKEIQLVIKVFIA
Target sequence (Q00987 whole entry, looked up): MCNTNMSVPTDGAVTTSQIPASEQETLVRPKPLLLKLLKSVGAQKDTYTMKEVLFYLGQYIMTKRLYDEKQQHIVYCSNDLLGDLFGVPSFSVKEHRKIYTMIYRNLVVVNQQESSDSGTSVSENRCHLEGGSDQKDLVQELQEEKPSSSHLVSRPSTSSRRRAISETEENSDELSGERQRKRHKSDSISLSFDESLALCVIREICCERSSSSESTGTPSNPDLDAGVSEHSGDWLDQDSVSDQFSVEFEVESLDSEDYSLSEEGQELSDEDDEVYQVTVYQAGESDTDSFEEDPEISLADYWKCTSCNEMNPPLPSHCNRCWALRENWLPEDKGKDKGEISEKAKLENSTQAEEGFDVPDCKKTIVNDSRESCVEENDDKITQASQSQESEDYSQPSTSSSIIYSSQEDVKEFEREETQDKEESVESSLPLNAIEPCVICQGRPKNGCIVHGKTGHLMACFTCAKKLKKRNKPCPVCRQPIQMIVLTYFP
T cruzi repl = T. cruzi replication inhibition. T. cruzi beta-gal in NIH3T3, luminescence, 90 h. inhibition, % (no concentration beside the values). actives 1.4% (n = 300,000);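 active means mean inhibition across valid replicates above about 55%, limit read from the data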;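 further: signal also drops with host cell toxicity which is not excluded here; 0% = plate median of DMSO wells and 100% = zero luminescence signal; higher percent means less beta-gal luminescence so fewer parasites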
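Assay system: NIH/3T3 host cells with β-galactosidase reporter T. cruzi; input: 5,000 host fibroblasts per well; compound: single 50 nL compound addition per well in DMSO; timing: ≥90 h infection period, 3 h prior cell attachment; measured by: GalScreen β-gal luminescence, detergent lysis, 60 min; evaluation: percent inhibition of parasite-derived β-gal signal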
UPR XBP1 act = adaptive UPR (XBP1) activation; CHO-XBP1 luciferase reporter, IRE1-XBP1 UPR activation, luminescence; percent of tunicamycin response, DMSO as zero; activation, % at 20 µM; actives 0.33% (n = 330,000);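 active means versus positive control, 20 µM dose yields 30% or more activation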;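 further: 100% = tunicamycin at 10 µg/mL and 0% = DMSO only wells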
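Signal: luciferase luminescence; Assay system: CHO-XBP1 luciferase reporter cells; Amount: one thousand reporter cells per well; Dosing: 20 µM single concentration, DMSO 1%; Benchmarks: high control tunicamycin 10 µg/mL final, low control DMSO vehicle only; Schedule: 6 h compound exposure at 37 °C, 5% CO2; Evaluation: percent activation relative to tunicamycin reference.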
Beta apoptosis = blocks beta cell apoptosis | INS-1E cytokine-induced death, ATP luminescence, 48 h; percent of positive-control rescue, neutral wells zero | protection from apoptosis, % (test concentration not listed) | actives 0.8% (n = 300,000);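 active means Every replicate reaches about 75%, or at least half do and their mean reaches it too, limit read from the data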;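 further: 0% = cytokine-treated negative control wells and 100% = positive control rescue; higher means more ATP so stronger rescue from cytokine killing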
CSC inhib = cancer stem cell inhibition. cancer stem cell-like cells viability, luminescence. inhibition, % at 7.5 µM. actives 1.1% (n = 300,000). AID 2717; in the data active means inhibition above about 75%; tested in HMLE shEcad cells
Mdm2-MdmX conf = confirmation of human Mdm2/MdmX interaction inhibitors | Mdm2-MdmX binding, luminescent assay | shares compounds with Mdm2 MdmX PPI | actives 55% (n = 10,000) | inhibition, % at 8 µM; in the data active means inhibition above about 40%
Full FLuc ctr = full-length luciferase inhibition in Mdm2/MdmX counter-screen; shares compounds with Mdm2 MdmX PPI; SaOS-2 full-length luciferase counterscreen, luminescence; inhibition, % at 8 µM; actives 77% (n = 6,200); AID 504607;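 active means mean inhibition at 8 µM reaching about 37%, which flags the compound as non-specific, limit read from the data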;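 further: p53-null SaOS-2 cells with luciferase driven by a doxycycline-inducible promoter; compound on cells about two nights before reading with doxycycline added after day one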
Numbers without * were called inactive.

What do the screens show for `CCCCOc1[nH]c2nc(-c3ccco3)n(Cc3ccco3)c(=N)c2c1C#N`?
CHOP UPR activ: 1.2; Mdm2 MdmX PPI: 10.8; T cruzi repl: 22.1; UPR XBP1 act: -0.9; Beta apoptosis: 10.4; CSC inhib: -1.1

How did C=C[C@H](Cc1ccccc1)N(Cc1ccccc1)S(=O)(=O)N(Cc1ccccc1)[C@H](C=C)Cc1ccccc1 do in these assays?
CHOP UPR activ: 5.9; Mdm2 MdmX PPI: 89.8*; UPR XBP1 act: -4.8; Beta apoptosis: 82.0*; CSC inhib: 20.8; Mdm2-MdmX conf: 62.9*; Full FLuc ctr: 86.3*

How did O=C(/C=C\c1ccco1)Nc1nc(-c2ccc3ccccc3c2)cs1 do in these assays?
CHOP UPR activ: 0.0; Mdm2 MdmX PPI: 34.4; T cruzi repl: 14.8; UPR XBP1 act: 0.5; Beta apoptosis: -4.8; CSC inhib: 29.6

How did CN(CC(=O)Nc1cccc(F)c1)C(=O)c1ccc2c(c1)CC(c1ccccc1)OC2=O (stereo not drawn) do in these assays?
CHOP UPR activ: 0.1; Mdm2 MdmX PPI: 43.2; UPR XBP1 act: -3.6

How did O=c1[nH]c2cc(NCCO)c([N+](=O)[O-])cc2[nH]1 do in these assays?
CHOP UPR activ: -0.3; Mdm2 MdmX PPI: 13.4; T cruzi repl: -3.2; UPR XBP1 act: -3.5; Beta apoptosis: -0.1

How did COC(=O)CCS(=O)(=O)c1nc(-c2ccccc2)cc(C(F)(F)F)n1 do in these assays?
CHOP UPR activ: 3.8; Mdm2 MdmX PPI: 83.7*; T cruzi repl: -38.4; UPR XBP1 act: -7.1; Beta apoptosis: 28.0; Mdm2-MdmX conf: 100.2*; Full FLuc ctr: 51.4*

How did COC(=O)c1cc2sccc2n1CC(=O)N1CCCc2ccccc21 do in these assays?
CHOP UPR activ: 1.1; Mdm2 MdmX PPI: 51.9*; T cruzi repl: 1.8; UPR XBP1 act: -1.8; Beta apoptosis: -6.3; CSC inhib: -21.4; Mdm2-MdmX conf: 40.7*; Full FLuc ctr: 51.5*

Results for CC(=O)/C(C#N)=C1\NC(=O)C(Cc2ccccc2Cl)S1 (stereo not drawn) ?
CHOP UPR activ: -0.5; Mdm2 MdmX PPI: 87.0*; T cruzi repl: -2.4; UPR XBP1 act: -3.2; Beta apoptosis: -5.0; CSC inhib: -1.9; Mdm2-MdmX conf: 90.5*; Full FLuc ctr: 30.1

Results for COc1ccc(CCN(C)C(=O)COc2ccc(C(=O)c3ccccc3)cc2)cc1OC ?
CHOP UPR activ: -0.3; Mdm2 MdmX PPI: -12.6; T cruzi repl: -7.2; UPR XBP1 act: -2.7; Beta apoptosis: -1.1

Results for O=C1C(Cl)=C(Nc2ccc(O)cc2)C(=O)c2ccccc21 ?
CHOP UPR activ: 23.2; Mdm2 MdmX PPI: 100.4*; T cruzi repl: 62.7*; UPR XBP1 act: -1.9; Beta apoptosis: 5.8; CSC inhib: 124.2*; Mdm2-MdmX conf: 100.2*; Full FLuc ctr: 51.1*

Results for Cc1ccc(N(CC(=O)Nc2ccc(-c3nc4ccc(C)cc4s3)cc2)S(C)(=O)=O)cc1 ?
CHOP UPR activ: 3.6; Mdm2 MdmX PPI: -72.7; T cruzi repl: 6.9; UPR XBP1 act: 3.6; Beta apoptosis: 0.2; CSC inhib: 8.1

What do the screens show for `CC(CCc1ccccc1)NC(=O)CN1CCSc2ccccc21` (stereo not drawn)?
CHOP UPR activ: -2.2; Mdm2 MdmX PPI: 0.7; T cruzi repl: 7.5; UPR XBP1 act: -1.8; Beta apoptosis: -3.1

How did CCN(CC)CCN1c2ccccc2Sc2ccccc21 do in these assays?
CHOP UPR activ: 1.6; Mdm2 MdmX PPI: 19.1; T cruzi repl: 17.9; UPR XBP1 act: -5.7; Beta apoptosis: 1.4; CSC inhib: 7.0

How did CC(C)(C)c1ccc(C(O)CCCN2CCC(C(O)(c3ccccc3)c3ccccc3)CC2)cc1 (stereo not drawn) do in these assays?
CHOP UPR activ: 32.2; Mdm2 MdmX PPI: 99.2*; T cruzi repl: 26.2; UPR XBP1 act: 11.1; Beta apoptosis: inconclusive; CSC inhib: 9.6; Mdm2-MdmX conf: 88.2*; Full FLuc ctr: 41.8*

Results for COc1ccc2ccccc2c1/C=N/NC(=O)c1nnn(-c2nonc2N)c1C(C)C ?
CHOP UPR activ: -2.7; Mdm2 MdmX PPI: 18.6; T cruzi repl: -15.6; UPR XBP1 act: -4.0; Beta apoptosis: 3.1; CSC inhib: 28.9

What do the screens show for `COc1ccc2[nH]c3nc(SCC(=O)Nc4ccc5c(c4)OCO5)nnc3c2c1`?
CHOP UPR activ: 0.4; Mdm2 MdmX PPI: 66.3*; T cruzi repl: 11.0; UPR XBP1 act: 23.2; Beta apoptosis: 0.8; Mdm2-MdmX conf: 6.2

What do the screens show for `O=[N+]([O-])CC(=Nc1ccc(F)cc1)N/N=C\c1oc(O)c2ccccc12`?
CHOP UPR activ: 0.3; Mdm2 MdmX PPI: -0.6; T cruzi repl: 12.3; UPR XBP1 act: -2.4; Beta apoptosis: 3.9; CSC inhib: -5.0

Results for C=CCCC(=O)Nc1nc(C)c(-c2csc(Nc3ccccc3OC)n2)s1 ?
CHOP UPR activ: 0.6; Mdm2 MdmX PPI: 59.5*; T cruzi repl: -3.6; UPR XBP1 act: 1.7; Beta apoptosis: 5.9; CSC inhib: 54.7; Mdm2-MdmX conf: 56.4*; Full FLuc ctr: 56.1*

How did O=C(CCN1C(=O)/C(=C/c2ccccc2Cl)SC1=S)N1CCOCC1 do in these assays?
CHOP UPR activ: 6.2; Mdm2 MdmX PPI: 45.2; T cruzi repl: 14.9; UPR XBP1 act: -6.3; CSC inhib: 9.4

What do the screens show for `O=C(Cc1ccccc1F)OCN1C(=O)c2ccccc2C1=O`?
CHOP UPR activ: 1.4; Mdm2 MdmX PPI: 0.9; T cruzi repl: 9.4; UPR XBP1 act: -3.3; Beta apoptosis: -3.3; CSC inhib: -1.0

How did COc1cccc(-c2cc(=O)c3cc(NC(=O)c4ccccc4)ccc3[nH]2)c1 do in these assays?
CHOP UPR activ: 0.1; Mdm2 MdmX PPI: 58.7*; T cruzi repl: -26.0; UPR XBP1 act: 18.5; Beta apoptosis: 17.2; CSC inhib: 60.6; Mdm2-MdmX conf: 58.1*; Full FLuc ctr: 41.6*

Results for COc1ccc(C#Cc2c(-c3ccc(OC)cc3)oc3ccc(-c4ccc(OC)cc4)cc23)cc1 ?
CHOP UPR activ: 0.7; Mdm2 MdmX PPI: -10.1; T cruzi repl: -23.0; UPR XBP1 act: 0.2; Beta apoptosis: -2.4; CSC inhib: -12.1

What do the screens show for `S=C(c1cn(CCOc2ccccc2)c2ccccc12)N1CCCC1`?
CHOP UPR activ: -0.4; Mdm2 MdmX PPI: 16.1; T cruzi repl: 15.6; UPR XBP1 act: -2.8; Beta apoptosis: 37.3; CSC inhib: -2.0

Results for O=C(Nc1nc(-c2ccccc2)cs1)C1COc2ccccc2O1 (stereo not drawn) ?
CHOP UPR activ: 1.1; Mdm2 MdmX PPI: -7.1; T cruzi repl: 0.7; UPR XBP1 act: 7.0; Beta apoptosis: -2.8; CSC inhib: -8.2
